How the values were obtained:
[1] = In vitro inhibition of bone resorption by isolated Human osteoclastoma cells (ELISA); format: functional
Procedure, shortened: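 Collagenase-dispersed osteoclastoma cells, negatively selected with HLA-I Dynabeads, were settled on bone slices at 4000 cells/well. Compound was added at several concentrations, with 8 slices per concentration. After 48 h in D-MEM, type I collagen fragments released into the supernatant were quantified by ELISA.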

[2] = target: V-type proton ATPase subunit B, kidney isoform (Homo sapiens, UniProt P15313); experiment: Compound was tested for inhibition of V-ATPase from human kidney cortex(hK)
Procedure, shortened: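 Brush border membranes from frozen human kidney cortex, about 70 μg protein/mL. Bafilomycin-sensitive ATPase in 0.2 M sucrose, 50 mM KCl, 10 mM Hepes-Tris pH 7.4, 1 mM CDTA, 1 mM ATP, 0.1 mM molybdate, 5 μM valinomycin, 5 μM nigericin. Started with 5 mM MgSO4, 30 min at 37 °C, Pi measured colorimetrically (malachite green).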

[3] = target: T1, V-type proton ATPase 116 kDa subunit a 1 (Gallus gallus, UniProt Q9I8D0); experiment: Compound was tested for inhibition of V-ATPase from Chicken adrenal glands(cAG); format: tissue-based, Adrenal gland
Procedure, shortened: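 Bafilomycin-sensitive ATPase in purified microsomal membranes from whole chicken adrenal glands (two-step 35%/50% sucrose gradient), 20–40 μg protein/mL. Medium: 0.2 M sucrose, 50 mM KCl, 10 mM Hepes-Tris pH 7.4, 1 mM CDTA, 1 mM ATP, 0.1 mM molybdate, 5 μM valinomycin, 5 μM nigericin. Started with 5 mM MgSO4, 30 min at 37 °C, phosphate read by malachite green.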

[4] = target: T1, V-type proton ATPase 116 kDa subunit a 1; experiment: (§1) Compound was tested for inhibition of V-ATPase from Chicken osteoclasts (cOc)
Procedure, shortened: (§2)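 Bafilomycin-sensitive ATPase activity in sucrose-gradient-purified membrane vesicles from medullary bone of calcium-starved egg-laying hens, 20–40 μg protein/mL. Medium: 0.2 M sucrose, 50 mM KCl, 10 mM Hepes-Tris pH 8, 1 mM CDTA, 1 mM ATP, 0.1 mM molybdate, 5 μM valinomycin, 5 μM nigericin. Started with 5 mM MgSO4; 30 min, 37 °C; phosphate release by malachite green.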

[5] = In vitro inhibition of bone resorption by isolated Human osteoclastoma cells by the number of excavations (pits/bone slice); format: functional
Procedure, shortened: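 Human giant-cell-tumour osteoclasts were HLA-I bead-depleted and seeded on bone slices (4000 cells/well), 8 slices per concentration, then cultured 48 h in D-MEM. Slices were glutaraldehyde-fixed and TRAP-stained, and cells were bleached off. Slices were gold-coated and resorption pits counted by light microscopy, expressed as pits/bone slice.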

[6] = target: T1, V-type proton ATPase 116 kDa subunit a 1; experiment: as §1; format: functional; procedure, shortened: as §2

V-type proton ATPase subunit B, kidney isoform, sequence (P15313 whole entry, canonical isoform): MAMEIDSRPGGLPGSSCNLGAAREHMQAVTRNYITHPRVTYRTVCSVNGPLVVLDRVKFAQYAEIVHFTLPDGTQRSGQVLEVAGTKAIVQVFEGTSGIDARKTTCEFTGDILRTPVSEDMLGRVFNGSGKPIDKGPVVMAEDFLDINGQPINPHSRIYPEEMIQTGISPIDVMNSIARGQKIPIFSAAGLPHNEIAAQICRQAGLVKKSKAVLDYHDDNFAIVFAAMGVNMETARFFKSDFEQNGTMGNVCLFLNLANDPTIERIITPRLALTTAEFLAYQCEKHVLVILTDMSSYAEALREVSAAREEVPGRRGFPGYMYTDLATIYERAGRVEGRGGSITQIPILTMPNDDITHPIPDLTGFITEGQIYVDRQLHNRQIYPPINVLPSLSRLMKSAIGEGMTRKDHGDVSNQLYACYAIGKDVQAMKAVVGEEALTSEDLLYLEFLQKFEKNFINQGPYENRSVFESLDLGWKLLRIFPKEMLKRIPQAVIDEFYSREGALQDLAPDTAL
T1 sequence (Q9I8D0 whole entry): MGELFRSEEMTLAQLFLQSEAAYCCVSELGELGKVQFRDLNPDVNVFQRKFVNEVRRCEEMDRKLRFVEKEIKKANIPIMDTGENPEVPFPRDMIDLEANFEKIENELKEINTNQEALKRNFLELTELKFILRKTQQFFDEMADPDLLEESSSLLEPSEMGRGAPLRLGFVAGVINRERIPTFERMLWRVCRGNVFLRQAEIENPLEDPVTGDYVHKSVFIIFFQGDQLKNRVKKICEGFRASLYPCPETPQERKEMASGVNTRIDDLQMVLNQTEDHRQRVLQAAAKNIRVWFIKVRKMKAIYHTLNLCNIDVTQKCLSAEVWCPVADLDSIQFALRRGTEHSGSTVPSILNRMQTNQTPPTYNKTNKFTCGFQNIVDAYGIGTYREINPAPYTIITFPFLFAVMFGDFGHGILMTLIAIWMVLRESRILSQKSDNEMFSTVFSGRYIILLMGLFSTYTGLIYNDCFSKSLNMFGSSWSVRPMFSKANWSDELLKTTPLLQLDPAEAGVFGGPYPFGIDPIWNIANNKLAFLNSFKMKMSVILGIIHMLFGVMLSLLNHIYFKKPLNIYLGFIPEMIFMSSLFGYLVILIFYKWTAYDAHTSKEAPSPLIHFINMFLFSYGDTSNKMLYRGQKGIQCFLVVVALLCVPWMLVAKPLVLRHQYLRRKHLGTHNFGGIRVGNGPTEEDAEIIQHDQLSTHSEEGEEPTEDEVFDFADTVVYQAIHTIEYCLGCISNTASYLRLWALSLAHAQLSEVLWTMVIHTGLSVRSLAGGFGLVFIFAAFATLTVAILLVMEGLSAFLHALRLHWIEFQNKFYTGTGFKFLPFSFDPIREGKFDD

Structure (SMILES)	IC50 [1] [nM]	IC50 [2] [nM]	IC50 [3] [nM]	IC50 [4] [nM]	IC50 [5] [nM]	IC50 [6] [µM]
CO/C(=C\C=C\c1cc2cc(Cl)c(Cl)cc2[nH]1)C(=O)NC1C[C@H]2CC[C@@H](C1)N2C (some centres not stated)	30	1320	2500	100	30	
COC(=O)/C(=C\C=C\c1cc2ccccc2[nH]1)OC				30000		30
CCN(CC)CCCNC(=O)/C(=C/C=C/c1cc2cc(Cl)c(Cl)cc2[nH]1)OC	140	3000	2800	180	180	
CO/C(=C\C=C\c1cc2cc(Cl)c(Cl)cc2[nH]1)C(=O)NC1CC(C)(C)NC(C)(C)C1	30	440	820	80	40	
CO/C(=C\C=C\c1cc2cc(Cl)c(Cl)cc2[nH]1)C(=O)NCCCN1CCN(c2ncccn2)CC1	10	370	930	60	30	
